High-throughput results from PubChem BioAssay.
Sampled rows, rich in hits. Any-hit rate of the full collection: about 1.4%.
TNAP act hi DEA: increases human TNAP activity under high phosphate acceptor concentration. purified TNAP, CDP-star luminescence, 1 M DEA, 30 min; stronger effect = higher value; 0 = EDTA background, 1 = DMSO-only activity. AID 1136. 200,000 tested, under 10 active. activation factor at 20 µM;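 active = activation factor at least 2 at 20 µM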
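Control set: EDTA negative control, DMSO positive control / Assay system: human TNAP / Quantity: TNAP 1/800 final / Evaluation: TNAP activation factor scaled between EDTA and DMSO control wells / Measured by: luminescent substrate turnover signal / Compound dosing: one dose, 20 µM / Times: 30 min enzyme reaction at room temperature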
CHT PAM: allosterically activates the human high affinity choline transporter. CHT-expressing cells, membrane potential dye, choline EC20; stronger effect = higher value; LV-AA mutant CHT in HEK293 cells. B-score at 10 µM. AID 488977. Q9GZV3. 0.49% of 310,000 active;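 active = initial fluorescence not abnormally high and integrated response B-score, plate-corrected, over 3 SD above library mean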
Target sequence (Q9GZV3 whole entry, looked up): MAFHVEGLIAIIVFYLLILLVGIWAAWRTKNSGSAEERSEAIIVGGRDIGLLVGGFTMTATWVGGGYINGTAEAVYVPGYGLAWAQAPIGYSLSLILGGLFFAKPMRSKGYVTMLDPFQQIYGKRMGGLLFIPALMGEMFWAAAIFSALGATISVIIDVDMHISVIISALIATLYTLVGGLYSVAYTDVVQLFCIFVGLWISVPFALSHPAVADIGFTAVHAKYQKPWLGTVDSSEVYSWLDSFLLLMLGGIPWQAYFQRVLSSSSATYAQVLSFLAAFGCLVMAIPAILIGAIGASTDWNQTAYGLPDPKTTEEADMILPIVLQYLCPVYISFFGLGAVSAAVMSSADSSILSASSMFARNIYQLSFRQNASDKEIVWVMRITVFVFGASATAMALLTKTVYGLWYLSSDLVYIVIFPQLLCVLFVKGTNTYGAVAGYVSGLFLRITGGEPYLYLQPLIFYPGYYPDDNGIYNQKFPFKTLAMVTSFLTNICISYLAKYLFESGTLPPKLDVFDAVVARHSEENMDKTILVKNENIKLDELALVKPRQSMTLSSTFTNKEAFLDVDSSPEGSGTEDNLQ
TNAP inh no acc: inhibitors of human TNAP without phosphate acceptor. P05186. purified TNAP, CDP-star luminescence, 30 min. 0.26% of 200,000 active. AID 1012. inhibition, % at 20 µM;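 active = tissue-nonspecific alkaline phosphatase inhibition above about 50% at 20 µM in the single-dose screen, limit read from the data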;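 note: 0% = DMSO negative control and 100% = EDTA positive control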
TNAP inh hi DEA: inhibitors of human TNAP at high phosphate acceptor concentration; P05186; purified TNAP, CDP-star luminescence, 1 M DEA; inhibition, % at 20 µM; 0.03% of 200,000 active; AID 1135;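 active = over 50% inhibition of tissue-nonspecific alkaline phosphatase at 20 µM in the single-dose screen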;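 note: plate controls were DMSO wells for no effect and EDTA-quenched wells as full inhibition for full effect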
ABCB6 inh MLPCN: human ABCB6 transporter inhibition; K562-ABCB6 porphyrin accumulation, flow cytometry, 1 h; stronger effect = lower value; fluorescence ratio to DMSO, % at 10 µM; 0.19% of 360,000 active; AID 602162;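 active = fluorescence ratio to DMSO below 75%, the collection mean minus 3 SD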;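 note: signal is porphyrin accumulated inside mitochondria; 100% equals median channel fluorescence of DMSO control wells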
CHT block: inhibitors of human choline transporter CHT | Q9GZV3 | 0.86% of 310,000 active | B-score at 10 µM | AID 488975 | CHT-expressing cells, membrane potential dye, choline response; stronger effect = lower value;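 active = B-score over 3 SD under the library average, and starting fluorescence ratio not unusually high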;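 note: choline stimulus applied at its EC90 after an EC20 pre-addition; B-score computed on integrated fluorescence ratio after choline addition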
* hit, by the source's call; i = inactive; x = not tested or not shown.

SMILES	TNAP act hi DEA	CHT PAM	TNAP inh no acc	TNAP inh hi DEA	ABCB6 inh MLPCN	CHT block
O=[N+]([O-])c1cc2cccnc2c2ncccc12	x	7*	x	x	101	i
CN1CCC(=O)N(CCSc2ccccc2)CC1	x	i	x	x	93	i
Cc1cc(C)c2c(-n3cccc3)n[nH]c2n1	1	i	68*	-1	98	i
O=c1c(C(c2ccccc2)c2c(O)sc3ccccc3c2=O)c(O)sc2ccccc12	1	i	-19	-3	103	-5.2*
O=C(c1ccc(COc2ccccc2[N+](=O)[O-])o1)N1CCCCC1	1.1	i	1	-5	96	i
O=C(CSc1n[nH]c(-c2cccs2)n1)N1CCCC1	x	x	x	x	92	x
CCOc1ccccc1C1NC(=O)CCC1[N+](=O)[O-] (configuration not stated)	x	i	x	x	100	i
Cc1nonc1N1CCN(Cc2cn[nH]c2-c2ccc(F)cc2F)CC1	1	i	60*	3	103	i
COc1ccc(-c2nc(SCc3ccccc3)n(S(C)(=O)=O)n2)cc1	1	i	62*	1	100	i
C/C(=N\NC(=O)c1ccc(Br)cc1)C1C(=O)c2ccccc2C1=O	1.1	i	4	-9	97	-6.9*
Cc1[nH]n(-c2ccc(Br)cc2)c(=O)c1/C=N/NC(=O)c1ccccc1	x	i	x	x	92	-5.4*
CC(C)C[C@@H](CO)N1CCN(Cc2ccccc2)CCC1=O	x	i	x	x	104	i
CCCc1cc(C(=O)NNC(=S)NCC2CCCO2)cs1 (configuration not stated)	1	i	-169	-4	99	i
O=C(CCNC(=O)c1ccc(Br)cc1)NCCCN1CCCC1=O	x	x	x	x	95	x
CC(=O)Nc1cccc(-c2cn3ccc(C)cc3n2)c1	1	i	-1	4	101	i
O=c1c2ccccc2cnn1Cc1n[nH]c(=S)n1-c1cc(Cl)cc(Cl)c1	0.9	i	61*	7	96	i
CCCc1nc2nc(C)c(NS(=O)(=O)c3ccc(C4CCCCC4)cc3)c(=O)n2[nH]1	x	i	x	x	95	i
O=C(N/N=C/c1ccco1)c1cc(-c2ccccc2)n[nH]1	0.8	i	93*	22	91	i
CC(C)NC[C@@H](O)c1ccc(O)c(O)c1	0.9	i	71*	9	98	i
O=C(NNC(=O)c1cc2cc(Br)ccc2oc1=O)c1ccc(O)cc1	0.9	i	82*	8	101	i
O=C(C[n+]1ccc(C(=O)N/N=C/c2ccc(O)cc2)cc1)c1ccccc1	1	i	51*	0	93	i
CN(C)c1ccc(/C=C/c2ccc3c4ccccc4ccc3[n+]2-c2ccccc2)cc1	0.3	x	74*	69*	i	x
Cc1onc(-c2ccccc2)c1C(=O)OCCOc1cccc(Cl)c1	x	i	x	x	110	i
CN(C)S(=O)(=O)c1cccc(-c2nnc3n2CCCCC3)c1	x	i	x	x	97	i
O=C(C1=C[C@@H](c2ccc(Br)cc2)C[C@@H](OCCCCO)O1)N1CCOCC1	1	i	-5	-3	95	i
SMILES	TNAP act hi DEA	CHT PAM	TNAP inh no acc	TNAP inh hi DEA	ABCB6 inh MLPCN	CHT block
CCCCN(CC)CCCNC(=S)Nc1ccc2nc(N3CCN(CC)CC3)cc(C)c2c1	1	i	-8	-4	99	-11*
O=C(N/N=C\c1cccnc1)c1cc(-c2ccc(Cl)s2)[nH]n1	0.8	i	84*	22	99	i
O=C(CN1CCN(S(=O)(=O)c2ccccc2)CC1)Nc1ccc(Cl)c([N+](=O)[O-])c1	x	i	x	x	95	i
O=[N+]([O-])C(/C=C(\Cl)[N+](=O)[O-])=C1N(Cc2ccc(Cl)nc2)CCN1Cc1ccc(Cl)nc1	0.8	i	21	22	87	i
c1ccc(Cn2nnnc2C(c2cccs2)N2CCCCCC2)cc1 (configuration not stated)	1.1	i	-15	-5	99	i
COc1cccc(-c2c(C(=O)N/N=C(\C)c3cccnc3)nnn2-c2nonc2N)c1	x	i	x	x	98	i
Cc1nn(C)cc1/C=N/NC(=O)c1ccc2c(c1)OCO2	1	i	-11	-1	82	i
CC(C)(C)N1C(=O)[C@H]2[C@@H](c3ccc(Br)cc3)N3C(=O)N(c4cccc(Cl)c4)C(=O)[C@@]3(Cc3ccccc3)[C@H]2C1=O	x	i	x	x	96	i
O=C1NC(=O)C(=Cc2ccccc2[N+](=O)[O-])S1	x	x	x	x	98	x
COc1cccc(C(=O)NCC(=O)N/N=C/c2ccc3c(c2)OCO3)c1	x	i	x	x	73*	i
COc1ccc(N(C(=O)CCl)C(C(=O)NCCc2ccccc2)c2cccs2)cc1Cl (configuration not stated)	1	i	-26	0	25*	i
COC(=O)c1cc(-c2c[nH]c3ccccc23)n[nH]1	1	i	89*	0	99	i
Clc1c(-c2nnc3n2CCC3)sc2ccccc12	1	i	4	0	121	i
O=C1CC(c2ccc(F)cc2)Sc2nc(C34CC5CC(CC(C5)C3)C4)nn21 (configuration not stated)	1	i	86*	-4	99	i
CC1CCCN(CCCOc2ccccc2-c2ccccc2)C1 (configuration not stated)	1.1	x	-14	-8	95	x
Cc1sc2nc(CN3CCN(S(=O)(=O)c4cccc5nonc45)CC3)[nH]c(=O)c2c1C	1	i	-9	-1	24*	i
Cc1ccc(S(=O)(=O)Nc2ccccc2C(=O)N2CCCCCC2)cc1	x	i	x	x	101	i
Cc1cc(NC2CCCCC2)nc(N2CCOCC2)n1	1	i	-7	-5	102	i
O=C(CSc1n[nH]c(-c2ccccn2)n1)Nc1ccc(Cl)cc1	x	i	x	x	95	i
CSc1nc(-c2ccccc2)nn1S(=O)(=O)c1ccccc1	1	i	54*	-3	88	i
COc1ccc(-c2cc(C(=O)O)c3c(C)nn(-c4ccccn4)c3n2)cc1	1	i	5	1	x	i
COc1cccc(C(=O)N2CCN(Cc3cn[nH]c3-c3ccc(F)cc3F)CC2)c1	1.1	i	65*	-7	93	i
COCCN(C(=O)c1ccc(COc2ccccc2)o1)c1c(N)n(CC(C)C)c(=O)[nH]c1=O	x	x	x	x	107	x
